The results in this text go back to ChEMBL document CHEMBL1148937, “Anti-inflammatory phloroglucinols and terpenoids from Garcinia subelliptica” (J Nat Prod, 2004).

The term IC50 denotes the point on the concentration scale where inhibition reaches its midpoint. Usually inhibition stands for the drop in the measured response relative to a control, in per cent.

SMILES strings stand for the structures.

Assay [1] concerns N9. Kind of assay: Antiinflammatory activity against mouse N9 cells assessed as inhibition of LPS/IFN-gamma-induced nitrite accumulation after 24 hrs. Conditions: N9, 24 h.
The test system of assay [2] is RAW264.7. In words: Antiinflammatory activity against mouse RAW264.7 cells assessed as inhibition of LPS-induced nitrite accumulation after 24 hrs. The settings on record: RAW264.7, 24 h. It is filed as functional, cell-based. In outline: (§1)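 RAW 264.7 macrophage-like cells stimulated with LPS (1 µg/mL) for 24 h. Nitrite accumulated in the medium was measured by Griess reaction as an index of NO production. IC50 in µM; % inhibition is reported when 50% inhibition was not reached at the top concentration. Means ± SEM, n = 3-5.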

Assay [3] concerns Mast cell. In words: Inhibition of compound 48/80-stimulated beta-glucuronidase release in rat peritoneal mast cell. Type of assay: functional, cell-based.
In assay [4] the test system is Mast cell. Kind of assay: Inhibition of compound 48/80-stimulated histamine release in rat mast cell. Type of assay: functional, cell-based.
Assay [5] relates to RAW264.7. Kind of assay: Antiinflammatory activity against mouse RAW264.7 cells assessed as inhibition of LPS-induced TNFalpha production at 30 uM. Type of assay: functional. The procedure, abridged:
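TNF-α production in the culture medium of LPS-stimulated RAW 264.7 cells, with test agent at 30 µM. Expressed as % inhibition.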

The test system of assay [6] is Neutrophil. In words: Induction of fMLP/CB-stimulated superoxide anion generation in rat neutrophil. Type of assay: functional, cell-based. In outline:
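Rat neutrophils stimulated with fMLP (0.3 µM) plus cytochalasin B (5 µg/mL). Superoxide anion generation measured across a concentration range of test agent.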

Assay [7] has as its system Mast cell. Kind of assay: Inhibition of compound 48/80-stimulated beta-glucuronidase release in rat mast cell at >30 uM. Type of assay: functional.
The test system of assay [8] is Mast cell. In words: Inhibition of compound 48/80-stimulated histamine release in rat mast cell at >30 uM. It is filed as functional.
Assay [9] relates to N9. In words: Antiinflammatory activity against mouse N9 cells assessed as inhibition of LPS/IFN-gamma-induced nitrite accumulation at >30 uM after 24 hrs. It is filed as functional. The procedure, abridged:
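N9 microglial cells stimulated with LPS (10 ng/mL) plus IFN-γ (10 U/mL) for 24 h. NO production measured as nitrite accumulation in the medium by Griess reaction. IC50 in µM; where 50% inhibition was not reached at the highest concentration, % inhibition is given. Means ± SEM, n = 3-5.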

Assay [10] has as its system RAW264.7. Kind of assay: Antiinflammatory activity against mouse RAW264.7 cells assessed as inhibition of LPS-induced nitrite accumulation at >30 uM after 24 hrs. It is filed as functional. The procedure, abridged: as §1

Regarding `CC(=N)NCc1cccc(CN)c1` [1400W], the concentration for half-maximal inhibition (IC50) in assay [1] came out at 6.3 µM; in assay [2] it was 2.9 µM.
As to `CC(C)=CC[C@H]1C[C@]2(C(=O)C(C)C)C(=O)[C@@](CC=C(C)C)(C(=O)C3=C2O[C@@H](C(C)(C)O)C3)C1(C)C` [GARCINIELLIPTONE L], the half-inhibitory concentration (IC50) in assay [3] was 22.9 µM; in [1], 12.8 µM; in assay [4], above 30 µM; in assay [2] it was 22.7 µM. Further, the inhibition at 30 µM in assay [5] came to 32.1%. Besides, the Activity result in [6] was “Dose-dependent effect”.
For `CC(C)=CC[C@H]1C[C@]2(C(=O)C(C)C)C(=O)[C@@](CC=C(C)C)(C(=O)C3=C2O[C@H](C(C)(C)O)C3)C1(C)C` [GARCINIELLIPTONE M], the IC50 was 13.6 µM in [3], above 30 µM in assay [1], 19 µM in assay [4] and 15.3 µM in assay [2]. The inhibition at 30 µM in assay [5] amounted to 36.9%. Besides, the Activity result in assay [6] was “Dose-dependent effect”.
For `CC(C)=CC[C@H]1C[C@@H](CC=C(C)C)C(C)(C)[C@@H](C(=O)C(C)C)C1=O` [GARCINIELLIPTONE N], the IC50 in assay [3], in assay [1], in assay [4] and in [2] was above 30 µM each time. The “inhibition (INH)” value is 30.2% in assay [7], 13.7% in [8], 34.5% in assay [9] and 5.7% in assay [10].
As for `COC(=O)[C@]1(CC=C(C)C)C[C@@H](CC=C(C)C)C(C)(C)[C@@H](C(=O)C(C)C)C1=O` [GARCINIELLIPTONE O], the 50% inhibitory concentration (IC50) in [3], in [1], in assay [4] and in [2] was above 30 µM in each case. Further, the “inhibition (INH)” value was 43.9% in assay [7], 32.8% in [8], 34.6% in [9] and 22.1% in [10].
Take `CCN(CC)CCCC(C)Nc1c2ccc(Cl)cc2nc2ccc(OC)cc12` (configuration not stated) [QUINACRINE]: the IC50 in assay [3] amounted to 13.7 µM; in assay [4], 23.3 µM.
